According to article PMC11447725 (ACS Omega, 2024):
Several values for one entry are separate records, joined by “and”; a condition that tells them apart may be missing. Equal values may be shown once. Read-outs that look alike come from different tables or passages of the source.

Columns and labels:
[1] = mice, cited from earlier work
[2] = rats, cited from earlier work
[3] = oral administration, rats; cited from earlier work
[4] = Stock solution stability at −30 ± 10 °C; format: physicochemical; conditions: for observed conc. after storage: stock solution in methanol, 22 days; for observed conc. after storage / accuracy after storage: n = 3; for time stable in stock solution / accuracy after storage: stock solution; for accuracy after storage: 22 days (text: 20 days), vs fresh
How it was run: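 HHC and IS methanol stocks were diluted in methanol to 375 and 110 ng/mL (n = 3) and stored at −30 ± 10 °C for 22 days. Peak responses by LC-MS/MS were compared with freshly prepared stocks, and results were checked against nominal values (precision within 15%, accuracy within ±15%).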

[5] = Pharmacokinetics of HHC in plasma after single oral administration in mice; format: in vivo; conditions: 40 mg/kg
How it was run: (§1)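 Male mice (18–22 g, acclimatised 1 week) received a single 40 mg/kg dose, IP or by oral gavage, in 0.1% DMSO diluted in 1% hydroxyethyl cellulose (10 μL/g). Four mice per time point (predose, 5–30 min, 1, 2, 4, 8, 24 h) were bled from the left ventricle under anaesthesia into EDTA. Plasma underwent MTBE extraction with butylparaben IS, then negative-ESI LC-MS/MS MRM. Noncompartmental analysis.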

[6] = Pharmacokinetics of HHC in plasma after single IP administration in mice; format: in vivo; conditions: 40 mg/kg
How it was run: as §1

[7] = Tissue distribution of HHC; format: in vivo, mice; conditions: male, mouse, ip, 40 mg/kg
How it was run: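 Mice were dosed 40 mg/kg IP in 0.1% DMSO/1% hydroxyethyl cellulose, and liver, kidney and brain were removed at the plasma sampling times (n = 4; brain n = 3). Tissues were homogenised 1:10 (w/w) in PBS. Brain was extracted like plasma; kidney and liver received acetone precipitation before MTBE extraction with butylparaben IS. Negative-ESI LC-MS/MS MRM, calibrated at 5–500 ng/mL. Noncompartmental parameters.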

[8] = Long-term stability of HHC in mice plasma at −30 ± 10 °C; format: in vitro ADME; conditions: 20 days; for accuracy after storage / observed conc. after storage: n = 3
How it was run: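 Blank mouse plasma was spiked at 15 and 375 ng/mL (n = 3) and kept at −30 ± 10 °C for 20 days. Samples were then extracted with MTBE using butylparaben IS and quantified by LC-MS/MS against daily calibration curves. Results were compared with nominal values; acceptance was precision within 15% and accuracy within ±15%.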

[9] = pH 7.4; cited from earlier work
[10] = after intravenous curcumin 20 mg/kg

COc1cc(/C=C/C(=O)CC(=O)CCc2ccc(O)c(OC)c2)ccc1O [dihydrocurcumin]
AUC0–∞ [1, 10]: 6.0 ± 1.2 mg·min/L
detection in kidneys [1, 10]: present

COc1cc(/C=C/C(=O)CC(=O)/C=C/c2ccc(O)c(OC)c2)ccc1O [curcumin]
elimination half-life (T1/2,β) ([2]; intravenous 10 mg/kg): 0.742 ± 0.125 h
Tmax ([2]; oral 500 mg/kg): 0.695 ± 0.09 h
elimination half-life (T1/2,β) ([2]; oral 500 mg/kg): 0.468 ± 0.0933 h
oral bioavailability [2]: approximately 1%
AUC0–∞ [1, 10]: 107.0 ± 18.3 mg·min/L
T1/2,z ([1]; intravenous curcumin 20 mg/kg, plasma): 0.538 ± 0.18 h
half-life [3]: 0.545 h

CCCCOC(=O)c1ccc(O)cc1 [IS, butylparaben, reference compound]
time stable in stock solution [4]: at least 22 days
observed conc. after storage ([4]; nominal 110.10 ng/mL): 112.08 ± 0.90 ng/mL
accuracy after storage [4]: 101.80%

COc1cc(CCC(=O)CC(=O)CCc2ccc(O)c(OC)c2)ccc1O [tetrahydrocurcumin]
AUC0–∞ [1, 10]: 12.0 ± 4.0 mg·min/L
detection in liver [1, 10]: detectable

COc1cc(CCC(=O)CC(O)CCc2ccc(O)c(OC)c2)ccc1O (stereo not shown) [HHC, hexahydrocurcumin]
AUC(0-inf) ([5]; male, mouse, po): 142 ng·h/mL
AUC(0-t) ([5]; male, mouse, po): 127 ng·h/mL
Cmax ([5]; male, mouse, po): 194 ± 43.5 ng/mL
MRT inf ([5]; male, mouse, po): 2.58 h
MRT last ([5]; male, mouse, po): 1.61 h
half-life ([5]; male, mouse, po, T1/2, oral 40 mg/kg, mice, n = 4): ~2.17 h
Tmax ([5]; male, mouse, po, Tmax, oral 40 mg/kg, mice, n = 4): ~0.25 h
half-life ([5]; male, mouse, po, half-life, oral 40 mg/kg, mice): ~2.17 h
percent relative bioavailability (AUC0–t oral / AUC0–t IP) ([5]; oral vs IP, mice): 12.28%
Cmax after IP relative to oral administration ([6]; mice, IP vs oral): 47.90 times and 47.9 times
Cmax ([6]; male, mouse, ip): 9300 ± 4290 ng/mL
MRT inf ([6]; male, mouse, ip): 0.875 h
MRT last ([6]; male, mouse, ip): 0.708 h
half-life ([6]; male, mouse, ip, T1/2, IP 40 mg/kg, mice, n = 4): ~1.52 h
Tmax ([6]; male, mouse, ip, Tmax, IP 40 mg/kg, mice, n = 4): ~5 min
half-life ([6]; male, mouse, ip, half-life, IP 40 mg/kg, mice): ~1.52 h
AUC(0-inf) ([7]; brain): 21.1 ng·h/mL
AUC(0-t) ([7]; brain): 18.7 ng·h/mL
Cmax ([7]; brain): 120 ± 54.1 ng/mL
MRT inf ([7]; brain): 2.04 h
MRT last ([7]; brain): 1.05 h
Tmax ([7]; brain): 5 min
half-life ([7]; brain): 1.77 ± 0.98 h
Cmax ([7]; kidney): 1700 ± 897 ng/mL
MRT inf ([7]; kidney): 1.94 h
MRT last ([7]; kidney): 1.6 h
Tmax ([7]; kidney): 6.3 min
half-life ([7]; kidney): 1.7 ± 0.623 h
MRT inf ([7]; liver): 2.67 h
MRT last ([7]; liver): 2.6 h
Tmax ([7]; liver): 5 min
half-life ([7]; liver): 1.74 ± 0.43 h
time stable in stock solution [4]: at least 22 days
observed conc. after storage ([4]; nominal 375.00 ng/mL): 398.08 ± 1.45 ng/mL
accuracy after storage [4]: 106.15%
stability in plasma samples [8]: stable
accuracy after storage ([8]; HQC nominal 375.00 ng/mL): 94.81%
observed conc. after storage ([8]; HQC nominal 375.00 ng/mL): 355.53 ± 34.51 ng/mL
accuracy after storage ([8]; LQC nominal 15.00 ng/mL): 90.27%
observed conc. after storage ([8]; LQC nominal 15.00 ng/mL): 13.54 ± 1.03 ng/mL
stability compared with curcumin [9]: superior stability to curcumin
